Only some compounds are listed: those with a hit (about 2% of all), similar ones and a draw of the others.
MC4R barr agon – activates human MC4R beta-arrestin recruitment; P32245; U2OS MC4R beta-arrestin complementation, luminescence; percent of melanotan II response, DMSO zero; activation, % at 8.9 µM; 0.98% of 360,000 active;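 active means activation above a per-plate cutoff, the mean activation of sample wells on that plate plus 3 SD, cut at about 8% in these data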
MC4R antag cAMP – human MC4R antagonism in cAMP assay. P32245. MC4R-expressing cells, MTII-stimulated cAMP, LANCE TR-FRET. inhibition, % at 6.5 µM. 0.48% of 360,000 active. AID 540295;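 active means inhibition above its plate's cutoff, the mean of tested wells on that plate plus 3 SD, cut at about 29% in these data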;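 further: 0% = Melanotan II alone and 100% = Melanotan II plus saturating MCL0020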
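Assay system: human MC4R-expressing U2OS cells; reagent: Melanotan II stimulation of cells; dosing: 6.5 µM single dose; timing: compound 30 min, challenge 1 h, detection 1 h; signal: TR-FRET cAMP assay; replicates: one well per compound, no replicates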
CHOP UPR activ – apoptotic UPR (CHOP) activation | 0.34% of 330,000 active | CHO-CHOP luciferase reporter, luminescence; percent of tunicamycin response over DMSO baseline | AID 449763 | activation, % at 10 µM;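 active means at 10 µM dose, activation of 40% or more, normalized to positive control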;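 further: 100% = tunicamycin at 10 µg/mL and 0% = DMSO alone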
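Material: CHO-CHOP cells, stable luciferase reporter of PERK-eIF2a-CHOP signalling; quantity: 500 reporter cells seeded per well; buffer or medium: F12 medium containing 10% fetal bovine serum; compound: one dose, 10 µM in 0.5% DMSO; incubation: 6 h compound treatment, 37 °C; measured by: Steady-Glo luciferase luminescence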
A1 inh – inhibitors of the anti-apoptotic protein A1, read as caspase activation. MEF A1-2A-BIM cells, Caspase-Glo 3/7 luminescence, 3 h; percent of clofoctol response, vehicle zero. caspase activation, % (no concentration beside the values). 0.066% of 330,000 active;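 active means over half of replicate activation scores above 10%, or exactly half above 10 with the replicate mean above 10; inconclusive means replicate mean below 10 yet half the replicates above 10; inactive means over half of replicates below 10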
UPR XBP1 act – activators of adaptive arm of unfolded protein response (XBP1) | CHO-XBP1 luciferase reporter, IRE1-XBP1 UPR activation, luminescence; percent of tunicamycin response, DMSO as zero | 0.33% of 330,000 active | AID 463104 | activation, % at 20 µM;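 active means versus positive control, 20 µM dose yields 30% or more activation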;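 further: 100% = tunicamycin at 10 µg/mL and 0% = DMSO only wells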
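Signal: luciferase luminescence; Assay system: CHO-XBP1 luciferase reporter cells; Amount: one thousand reporter cells per well; Dosing: 20 µM single concentration, DMSO 1%; Benchmarks: high control tunicamycin 10 µg/mL final, low control DMSO vehicle only; Schedule: 6 h compound exposure at 37 °C, 5% CO2; Evaluation: percent activation relative to tunicamycin reference.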
MC4R barr conf – human MC4R beta-arrestin agonism confirmation. shares compounds with MC4R barr agon. U2OS MC4R beta-arrestin recruitment, luminescence; scaled DMSO 0%, Melanotan II 100%. activation, % at 8.9 µM. 31% of 2,400 active. AID 602192;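 active means mean activation across replicates above the hit cutoff set in the earlier primary screen, cut at about 8% in these data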
MOR DOR agonist – OPRM1-OPRD1 heterodimer agonism counter-screen. shares compounds with MC4R barr agon. activation, % at 9.2 µM. AID 602194. 5.8% of 2,400 active. U2OS PathHunter beta-arrestin, beta-gal luminescence; percent of deltorphin B response, DMSO zero;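 active means mean activation across replicates exceeds the hit threshold derived in the earlier primary screen, cut at about 18% in these data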;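 further: 100% = deltorphin B at 0.9 µM final and 0% = DMSO alone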
Target sequence (P35372 whole entry, looked up): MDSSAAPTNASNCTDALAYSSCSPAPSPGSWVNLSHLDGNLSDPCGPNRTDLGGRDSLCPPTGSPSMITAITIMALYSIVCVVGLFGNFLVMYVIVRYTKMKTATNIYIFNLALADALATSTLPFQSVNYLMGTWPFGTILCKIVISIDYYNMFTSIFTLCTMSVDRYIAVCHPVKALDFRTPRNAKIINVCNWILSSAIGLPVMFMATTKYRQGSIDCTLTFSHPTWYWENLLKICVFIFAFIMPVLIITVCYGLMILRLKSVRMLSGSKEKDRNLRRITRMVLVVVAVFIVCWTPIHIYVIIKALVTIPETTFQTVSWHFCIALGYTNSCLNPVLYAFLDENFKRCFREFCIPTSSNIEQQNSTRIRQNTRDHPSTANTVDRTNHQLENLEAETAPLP
Target sequence (P41143 whole entry, looked up): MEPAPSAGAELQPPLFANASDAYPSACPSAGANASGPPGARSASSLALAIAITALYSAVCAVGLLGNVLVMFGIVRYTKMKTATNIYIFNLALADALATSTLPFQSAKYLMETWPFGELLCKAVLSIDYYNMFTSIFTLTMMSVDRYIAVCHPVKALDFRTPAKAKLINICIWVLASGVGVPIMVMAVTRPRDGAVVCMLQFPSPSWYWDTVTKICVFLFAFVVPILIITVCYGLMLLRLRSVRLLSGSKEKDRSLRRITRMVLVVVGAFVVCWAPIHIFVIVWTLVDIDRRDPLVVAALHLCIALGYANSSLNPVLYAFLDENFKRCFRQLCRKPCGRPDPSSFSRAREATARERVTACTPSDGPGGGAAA
* = called active by the depositor; ? = inconclusive; / = not tested or not shown.

SMILES	MC4R barr agon	MC4R antag cAMP	CHOP UPR activ	A1 inh	UPR XBP1 act	MC4R barr conf	MOR DOR agonist
COc1ccc(/C=N\NS(=O)(=O)c2ccc(Br)cc2)cc1COc1ccccc1[N+](=O)[O-]	2	9	1	1	0	/	/
C=CCn1c(SCC(=O)Nc2ccc(OC)cc2)nc2ccccc2c1=O	15*	2	2	-1	-5	-2	1
COc1ccc(-c2cnc3c(NC=O)cc(-c4ccoc4)cn23)cc1OC	15*	-16	/	/	/	9.3*	2
CCn1cc(/C=C(\NC(=O)c2ccccc2)C(=O)NCCN2CCOCC2)c2ccccc21	1	9	/	/	/	/	/
Cc1ccc(NC(=O)CSc2nnc(NC3CC3)s2)cc1S(=O)(=O)N1CCOCC1	1	12	/	/	/	/	/
CCCn1c(=S)[nH]c2cc(C(=O)N3CCc4ccccc4C3)ccc2c1=O	12*	9	0	-1	2	-3	3
COc1cc(/C=C2\SC(=Nc3ccccc3)N(CCc3c[nH]c4ccccc34)C2=O)ccc1OC(C)C(=O)O (centres undefined)	3	13	-2	0	-1	/	/
O=C(COC(=O)/C=C/c1cccc(C(F)(F)F)c1)NC(=O)NCc1ccco1	15*	-5	1	0	-3	3	7
CCN1CCN(c2cc(-c3ccccc3)nc3cc(-c4cccc(F)c4)nn23)CC1	12*	14	-1	0	-1	2	14
c1cncc(C2SCCCS2)c1	-2	-8	/	/	/	/	/
CCOc1cccc(-c2ccc3nncn3c2)c1	0	1	/	/	/	/	/
COC(=O)c1ccc(CSc2nc3c(c(=O)[nH]2)CCC3)cc1	0	0	/	/	/	/	/
CCc1nc2c(OCCOc3ccc(F)cc3)cccn2c1N(C)C(=O)c1ccc(OC)cc1	0	4	/	/	/	/	/
Cc1noc(NS(=O)(=O)c2ccc(N/C=C\C(=O)c3ccncc3)cc2)c1C	-2	2	-2	0	2	/	/
Cc1cc(C)c(S(=O)(=O)N(C)CC(=O)N2CCCC2)c(C)c1	0	0	/	/	/	/	/
CSc1ccc(/C=C/C(=O)OCC(=O)c2ccc[nH]2)cc1	22*	5	3	-2	1	-1	6
COc1cccc(-c2cnc3c(NC=O)cc(-c4cc(OC)c(OC)c(OC)c4)cn23)c1	29*	-36	/	/	/	26*	3
Cc1cccc(S(=O)(=O)NC(=O)C2(C)CCN2C(=O)CCC2CCCC2)c1 (centres undefined)	-2	13	/	/	/	/	/
COc1cccc(-c2cc(C(=O)N3CC4(C)CC3CC(C)(C)C4)no2)c1 (centres undefined)	1	1	2	-1	0	/	/
C[C@@H]1CN([C@@H](C)CO)C(=O)c2ccccc2-c2ccccc2CO[C@@H]1CN(C)S(=O)(=O)c1ccc(C(F)(F)F)cc1	0	4	/	/	/	/	/
CCCS(=O)(=O)NC(=O)C1(C)CCN(C(=O)Cc2cccc3ccccc23)C1 (centres undefined)	-2	1	/	/	/	/	/
CSc1ccc(Cn2c(C)c(C(=O)NCc3ccc4c(c3)OCO4)sc2=O)cc1	1	10	/	/	/	/	/
COc1ccc(-n2cccc2/C=C2/NC(=O)N(c3cccc(Cl)c3)C2=O)cc1	14*	2	4	0	0	2	2
COc1ccc(-c2cnc3c(NC=O)cc(-c4cc(OC)c(OC)c(OC)c4)cn23)cc1OC	30*	-40	/	/	/	13*	4
Cc1ccc(NC(=O)C(=O)NCCOc2ccccc2Cl)cc1	12*	1	0	1	1	9.8*	4
SMILES	MC4R barr agon	MC4R antag cAMP	CHOP UPR activ	A1 inh	UPR XBP1 act	MC4R barr conf	MOR DOR agonist
CCCS(=O)(=O)NC(=O)C1(C)CCN(C(=O)c2ccccc2C(F)(F)F)C1 (centres undefined)	-1	-2	/	/	/	/	/
Cc1cc(CSc2ccccc2)ccc1NC(=O)c1ccc(Br)cc1	9.9*	-4	1	0	4	12*	7
CN(C)c1ccc(/C=C(\C#N)C(=O)c2ccccc2)cc1	19*	11	/	0	/	-1	2
Cc1ccc(NC(=O)c2ccc(NCc3ccco3)c([N+](=O)[O-])c2)cc1Cl	11*	3	2	31*	9	25*	26*
CCCCCN=C(N)N/N=C/c1c[nH]c2ccc(OC)cc12	10*	13	18	0	-3	14*	31*
CCOc1ccc2nc(NC(=S)NCc3ccccc3)sc2c1	18*	-12	2	/	2	4	2
Cc1cccnc1NC(=O)CNC(=O)c1sc2ccccc2c1Cl	-1	4	0	0	0	/	/
Cc1cccc(OCc2nnc(NC(=O)Cc3cccs3)s2)c1	34*	-5	-2	1	-2	9.9*	9
COc1ccc(Nc2nc(-c3cc4cccc(OC)c4oc3=O)cs2)cc1	20*	-3	2	0	5	5	5
Cc1ccc(S(=O)(=O)N(C)C[C@@H]2OCc3cnnn3CCCC(=O)N([C@H](C)CO)C[C@@H]2C)cc1	-1	0	/	/	/	/	/
O=C(Nc1ccc(N2CCOCC2)cc1)c1ccc2nc(-c3ccco3)c(-c3ccco3)nc2c1	10*	-14	6	/	19	-1	17
Cc1ccc(C2=Nc3ccccc3N=C(c3ccco3)C2)c(O)c1	17*	7	-4	0	-7	4	3
CC1(C(=O)NCc2cccnc2)CCN1C(=O)Cc1cccs1 (centres undefined)	-1	12	/	/	/	/	/
C[C@H](O)[C@@H]1CN2CCc3c([nH]c4ccccc34)[C@@H]2C[C@@H]1N(C)Cc1cc(Cl)cc(Cl)c1	1	4	/	/	/	/	/
O=C(N/N=C/c1ccc(F)cc1)c1cccc(NC(=O)c2ccc(F)cc2)c1	42*	0	4	-1	5	2	2
O=C(COc1ccc(Cl)cc1Cl)NC(=O)c1ccccc1	10*	-8	1	0	-4	1	7
COc1ccc(Cl)cc1-c1cc(C(=O)NCc2cccs2)[nH]n1	-1	-2	/	/	/	/	/
CSc1nsc2nc(=O)c(/C=C3\C(C)=Nc4ccc(C)cc43)c(N)n12	4	13	4	0	1	/	/
